# HCV core dimer – blocks dimerization of HCV core protein | TR-FRET GST/Flag-core106 dimerization, 1536-well | inhibition, % at 5 µM | hit rate 0.33% among 300,000 | AID 1899;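 active = inhibition above the mean of all tested compounds plus 3 SD, set per screening campaign, cut at about 45% in these data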
#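 assay system = GST-tagged and Flag-tagged HCV core protein residues 1-106 | controls = unlabelled core106 and no-GST-core106 wells | incubation = compound-protein-antibody incubation 4 h at 22.5 °C | probe or stimulus = Eu donor and XL665 acceptor anti-tag antibodies | read-out = % inhibition based on acceptor/donor emission ratio | signal = TR-FRET 671 and 617 nm emission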
# MEX-5 binding – C. elegans MEX-5 TCR-2 RNA binding activity. Q9XUB2. MEX-5/FITC-TCR2 RNA binding, fluorescence polarization; stronger effect = lower value. activity score (negative = inhibition of binding), % at 10 µM. hit rate 0.38% among 300,000. AID 1832;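 active = inhibition past about -25% in most replicates, and total fluorescence under double the plate's negative control median, limit read from the data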;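 note: 0% = DMSO and -100% = 5 µM competing unlabeled TCR2 RNA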
# CendR NRP1 mod – modulators of CendR peptide binding to human neuropilin-1. inhibition, % at 25 µM. FAM-RPARPAR peptide binding to NRP-1, fluorescence polarization. hit rate 0.85% among 360,000. AID 602438. O14786;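 active = inhibition or corrected inhibition above about 18%, plus a signal ratio from 0.5 to 1.5, limit read from the data, passing the limit was not always enough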
# DNA FID counter – fluorescent intercalator displacement, NS3 helicase counter-screen. DNA fluorescent intercalator displacement, fluorescence. inhibition, % at 7.9 µM. hit rate 0.17% among 290,000; in the data active = inhibition above about 37%;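 note: 0% = vehicle and 100% = reference compound; higher means more ethidium bromide displaced from hairpin DNA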
# Starred values were filed as active, the others as inactive; . = no result given. The list is not random: actives were taken first. Their share in the collection is about 1.5%.
SMILES,HCV core dimer,MEX-5 binding,CendR NRP1 mod,DNA FID counter
Cc1ccc(S(=O)(=O)N2CCC(C(=O)OCC(=O)NCCc3ccccc3)CC2)cc1C,-2,1,10,.
CCOc1ccc(C2C(C#N)=C(N)N(c3sc4c(c3C#N)CCCC4)C3=C2C(=O)CCC3)cc1 (stereo unspecified),55*,3,-26,-6
Cc1occc1C(=O)N1N=C(C2CC2)CC1(O)C(F)(F)F (stereo unspecified),0,0,34*,-3
O=C(Nc1ccc(S(=O)(=O)NCC2CCCO2)cc1)c1ccc(Cl)cc1[N+](=O)[O-] (stereo unspecified),-8,-2,-1,6
Cc1cnc2ccc(F)cc2c1,.,.,4,.
O=C(O)/C(=C\c1ccc(-c2ccc(F)cc2)o1)c1ccccc1,.,.,-17,-19
O=C(O)C(SC(C(=O)O)c1ccccc1)c1ccccc1 (stereo unspecified),.,.,-2,.
COc1ccccc1NC(=O)c1ccc(SCC(=O)NCc2ccccc2Cl)c([N+](=O)[O-])c1,53*,2,6,2
COc1cc2c(c(OC)c1OC)-c1c(cc3c(c1OC)OCO3)[C@@H](OC(C)=O)[C@H](C)[C@H](C)C2,11,1,27*,.
CC(C)CC(OC(=O)c1cccs1)C(=O)NCc1ccco1 (stereo unspecified),49*,3,-21,-24
COC(=O)CCCC1=CC2=CC(=O)C(C)(OC(=O)C3CCCC3)C(=O)C2=CO1 (stereo unspecified),64*,-27*,.,.
COc1ccc(C2CC(=O)C(C=NCCCO)=C(O)C2)cc1 (stereo unspecified),10,-27*,12,-5
CCc1nc2ccc(C(=O)NCc3cccs3)cn2c1N(CC)Cc1cccc(Br)c1,.,.,-1,.
CCCCN(C(=O)CSCC(=O)Nc1ccc(OC)cc1)c1c(N)n(CC(C)C)c(=O)[nH]c1=O,.,.,4,.
COc1ccc(OCC(=O)NNC(=S)NC(=O)C2CCCCC2)cc1,-2,-2,10,-13
Nn1c(SCC(=O)NCCC2=CCCCC2)nnc1C(F)(F)F,-5,-1,28*,-2
Cc1cc(C)c(S(=O)(=O)/N=C2\C=C(Nc3ccc(C(=O)O)cc3)C(=O)c3ccccc32)c(C)c1,-1,-1,23,2
Cc1ccc(C)c(/C=C(\C(=O)O)c2ccc(S(=O)(=O)N3CCCCC3)s2)c1,57*,1,-26,-23
COc1cc(/C=N/NC(=O)c2cc(-c3ccco3)nc3ccccc23)cc(OC)c1O,41,-1,1,-18
O=C(NCC1CCCCC1)c1ccc(F)c(S(=O)(=O)N2CCOCC2)c1,.,.,21*,.
CC(C)(C)n1nnnc1C(c1ccccc1)N1CCN(c2c(Cl)cncc2Cl)CC1 (stereo unspecified),.,.,1,.
COC(=O)[C@]12CCCCC=C1N(Cc1cccc3ccccc13)C(=O)[C@H](CC(=O)N1CCCC1)C2,.,.,17,.
COc1ccc2nc3ccccc3nc2c1NC(=O)c1ccccc1Cl,-36,-35*,132,-8
CCCCNC(=O)C(NC(=O)c1ccc2ccccc2c1)C(=O)c1ccccc1 (stereo unspecified),.,.,3,.
CCOC(=O)CC1(C)Oc2ccccc2N1S(=O)(=O)c1ccc(C)cc1 (stereo unspecified),.,.,3,.
SMILES,HCV core dimer,MEX-5 binding,CendR NRP1 mod,DNA FID counter
CN1C(=O)/C(=C/c2cn(CC(=O)N3CCCCC3)c3ccccc23)c2ccccc21,4,-27*,.,-19
Cc1ccc2c(c1)C(=O)C(=O)N2CC(=O)OC(C)C,-4,0,27*,3
Cc1cc(N=O)c(C)cc1O,.,.,-9,.
Cc1ccccc1NC(=S)N1CCN(Cc2ccc3c(c2)OCO3)CC1,-2,1,30*,0
C#CCOCCOCCOCCNc1nc(N2CCN(C(=O)[C@H](CCCCN)n3cc(CN)nn3)CC2)nc(N2CCN(C(=O)[C@H](CCC(=O)O)n3cc([C@@H](N)CCCCN)nn3)CC2)n1,.,.,0,.
COc1cc([N+](=O)[O-])cc(/C=C2/SC(=S)N(Cc3ccccc3)C2=O)c1O,-5,-16,-156,41*
OCC[C@@H]1C[C@@H](O)[C@H](O)[C@@]2(CCCO2)O1,4,1,-4,.
Oc1[nH]c(N=C2N=c3ccccc3=N2)c2ccccc12,0,-38*,-31,-1
CC1=C(C(=O)OCC2CCCO2)C(c2ccccc2)NC(=O)N1 (stereo unspecified),-1,0,28*,-8
O=C(O)c1ccc2c(c1)[C@@H]1C=CC[C@@H]1[C@H](c1ccccn1)N2,1,-100*,32*,-20
O=C1c2ccccc2C(=O)c2c1cccc2N1CCCC1,-21,-3,12,10
O=C(Nc1cc(Cl)cc2c1-c1ccc(Cl)cc1C2O)C(Cl)Cl (stereo unspecified),.,.,5,.
